Test results from ChEMBL document CHEMBL1146638, “Chemical basis for the biological activity of imexon and related cyanoaziridines” (J Med Chem, 2004).
Several values for one entry are separate records, joined by “and”; a condition that tells them apart may be missing. Equal entries are not always repeated.

How the values were obtained:
L1210 [1] = assay: Cytotoxicity against multidrug resistant (MDR) L1210 murine leukemia cells by MTT assay; type: functional, cell-based, Mus musculus
How it was run: (§1)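 Murine L1210 leukemia cells, drug-sensitive and multidrug-resistant (MDR) sublines, tested in culture. Viability read by MTT assay. Values reported as IC50 in µM.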

L1210 [2] = assay: Cytotoxicity against sensitive L1210 murine leukemia cells by MTT assay; type: functional, cell-based, Mus musculus; how it was run: as §1
RPMI-8226 = assay: Cytotoxicity against sensitive human myeloma 8226/S cells by MTT assay

N#CC1CN1C(=O)Nc1ccccc1 (stereo not drawn)
IC50 (L1210 [1]; l1210): 41.2 µM
IC50 (L1210 [2]; l1210): 38.4 µM

N#CC1CN1C(N)=O (stereo not drawn)
IC50 (L1210 [1]; Mus musculus, L1210): > 500 µM
IC50 (L1210 [2]; Mus musculus, L1210): > 500 µM
IC50 (RPMI-8226): > 500 µM

CC(=O)NC(CSCC1NC(=O)NC1=O)C(=O)O (stereo not drawn)
IC50 (L1210 [1]; Mus musculus, L1210): 116 µM
IC50 (L1210 [2]; Mus musculus, L1210): 73.7 µM
IC50 (RPMI-8226): 56.3 µM

NC(=O)N1CC1C1=NC(C(=O)O)CS1 (stereo not drawn)
IC50 (L1210 [1]; Mus musculus, L1210): > 500 µM
IC50 (L1210 [2]; Mus musculus, L1210): > 500 µM

O=C(Nc1ccccc1)N1CC1
IC50 (L1210 [1]; l1210): 5.8 µM and 28.4 µM

N#CC1CN1 (stereo not drawn)
IC50 (L1210 [1]; Mus musculus, L1210): > 500 µM
IC50 (L1210 [2]; Mus musculus, L1210): > 500 µM

CNC(=O)N1CC1C1=NC(C(=O)O)CS1 (stereo not drawn)
IC50 (L1210 [1]; Mus musculus, L1210): > 500 µM
IC50 (L1210 [2]; Mus musculus, L1210): > 500 µM

CNC(=O)N1CC1C#N (stereo not drawn)
IC50 (L1210 [1]; Mus musculus, L1210): 36.7 µM
IC50 (L1210 [2]; Mus musculus, L1210): 25.1 µM
IC50 (RPMI-8226): 15.5 µM

O=C(O)C1CSC(C2CN2)=N1 (stereo not drawn)
IC50 (L1210 [1]; Mus musculus, L1210): > 500 µM
IC50 (L1210 [2]; Mus musculus, L1210): > 500 µM

C[N+](C)(C)C(CSCC(C#N)NC(=O)Nc1ccccc1)C(=O)[O-] (stereo not drawn)
IC50 (L1210 [1]; Mus musculus, L1210): > 500 µM
IC50 (L1210 [2]; Mus musculus, L1210): 73.9 µM
IC50 (RPMI-8226): 44.9 µM
